Compounds with a hit are over-represented: about 3.4% of the library has one in this group of screens.
IMP-1 inhibitor: inhibitors of Pseudomonas aeruginosa IMP-1 metallo-beta-lactamase; purified IMP-1, nitrocefin hydrolysis, epi-absorbance fluorescence; inhibition, % at 5.6 µM; hit rate 0.45% among 290,000; AID 1556;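 active = inhibition above the mean plus 3 SD of all compounds in the same screening run, cut at about 4.5% in these data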;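 also: 0% = IMP-1 with DMSO and 100% = DMSO wells lacking enzyme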
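System: purified recombinant IMP-1 beta-lactamase. Medium: Zinc- and detergent-supplemented HEPES buffer, pH 7.1. Compound: one 5.6 µM dose […]. Schedule: 15 min preincubation plus 25 min reaction at 25 °C. Technique: Epi-absorbance fluorescence, 480 nm excitation, 530 nm emission.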
VIM-2 inhibitor: blocks Pseudomonas aeruginosa VIM-2 metallo-beta-lactamase | purified VIM-2, nitrocefin hydrolysis, epi-absorbance fluorescence | inhibition, % at 5.6 µM | hit rate 0.89% among 290,000;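 active = inhibition above the mean of all tested compounds plus 3 SD, cutoff set per screening run, cut at about 7.5% in these data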;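 also: red hydrolysis product quenches plate fluorescence so inhibitors raise well fluorescence; 0% = enzyme with DMSO and 100% = DMSO without enzyme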
MEKK2 mut-MEK5: signal of MEK5 binding to mutant human MEKK2 PB1 domain | bead flow cytometry, Alexa488-MEK5 binding to MEKK2 mutant | percent response, % at 10 µM | hit rate 0.35% among 290,000; in the data active = percent response above about 24%, passing the limit was not always enough
MEKK3 PB1 HTS: MEKK3-MEK5 PB1 interaction, increase or decrease; Q99759; bead-based flow cytometry, Alexa488-MEK5 binding to MEKK3; actives lie on both sides; 0 = blocked by unlabeled MEK5, 100 = vehicle; binding response (% of control), % at 10 µM; hit rate 1.4% among 290,000; AID 1529;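 active = binding response more than 3 SD above or below the average of its plate-row segment, actives on both sides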;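 also: Alexa488 bead fluorescence after subtracting the streptavidin-only scavenger bead signal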
Target sequence (Q99759 whole entry, looked up): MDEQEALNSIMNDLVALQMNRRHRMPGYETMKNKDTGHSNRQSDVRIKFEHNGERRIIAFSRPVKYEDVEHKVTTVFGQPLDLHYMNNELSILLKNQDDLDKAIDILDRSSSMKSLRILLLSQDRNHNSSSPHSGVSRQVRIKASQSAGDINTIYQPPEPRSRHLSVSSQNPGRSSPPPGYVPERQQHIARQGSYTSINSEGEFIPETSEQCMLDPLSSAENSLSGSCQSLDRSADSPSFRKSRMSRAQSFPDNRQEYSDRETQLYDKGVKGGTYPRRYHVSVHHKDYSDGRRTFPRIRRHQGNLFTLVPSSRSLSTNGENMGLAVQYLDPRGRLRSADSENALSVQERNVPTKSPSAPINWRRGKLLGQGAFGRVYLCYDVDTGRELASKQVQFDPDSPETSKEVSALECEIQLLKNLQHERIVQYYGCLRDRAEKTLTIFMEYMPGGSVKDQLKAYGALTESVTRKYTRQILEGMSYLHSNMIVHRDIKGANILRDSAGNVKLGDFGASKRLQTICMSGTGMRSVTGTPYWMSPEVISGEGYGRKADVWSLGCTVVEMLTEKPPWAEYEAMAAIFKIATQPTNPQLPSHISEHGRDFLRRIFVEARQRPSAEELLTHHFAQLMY
MEKK2wt PB1 HTS: raises or lowers MEK5 binding to wildtype human MEKK2 PB1 domain. hit rate 1.1% among 290,000. bead flow cytometry, Alexa488-MEK5 binding to MEKK2 WT; actives lie on both sides. Q9Y2U5. binding response (% of control), % at 10 µM. AID 1531; in the data active = binding response below about 67% or above about 130%
MEKK2wt confirm: raises or lowers MEK5 binding to wildtype human MEKK2, retest. shares compounds with MEKK3 PB1 HTS. bead flow cytometry, Alexa488-MEK5 binding to MEKK2 WT; actives lie on both sides. binding response (% of control), % at 10 µM. hit rate 2.4% among 5,900. AID 1892; in the data active = binding response below about 16% or above about 210%; inactive = in between
MEKK2mut-MEK5: signal of MEK5 binding to mutant human MEKK2, retest. hit rate 2% among 5,900. AID 1893. shares compounds with MEKK3 PB1 HTS. bead flow cytometry, Alexa488-MEK5 binding to MEKK2 mutant. percent response, % at 10 µM; in the data active = percent response mostly above about 71%, no sharp cut-off; inactive = mostly below about 38%;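 also: higher means compound restores mutant binding toward wildtype level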
MEKK3 confirm: MEKK3-MEK5 PB1 inhibition, single concentration confirmation; hit rate 1.8% among 5,900; binding response (% of control), % at 10 µM; bead flow cytometry, Alexa488-MEK5 binding to MEKK3; hits give low values; shares compounds with MEKK3 PB1 HTS;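 active = binding response below 72% of control, or above a set upper limit, though filed actives all read lower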;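 also: 100% = DMSO only wells and 0% = binding blocked by excess unlabeled MEK5; lower values mean stronger disruption of MEK5 binding to MEKK3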
The depositor's hits bear a star; x = no result given; ! = not active in a repeat; [ ] = dose if it differs, or a comment.

SMILES | IMP-1 inhibitor | VIM-2 inhibitor | MEKK2 mut-MEK5 | MEKK3 PB1 HTS | MEKK2wt PB1 HTS | MEKK2wt confirm | MEKK2mut-MEK5 | MEKK3 confirm
COc1cccc(-c2ccc(NC(=O)C3CCCN(Cc4cnn(C(C)C)c4)C3)cc2)c1 (stereo not drawn) | -3 | -2 | 16 | 107 | 147* | 141 | 28 | 108
Cc1nn2c(C(F)(F)F)c3c(nc2c1-c1ccccc1)CCC3 | -2 | -2 | -35 | 1.0*[inhibitor] | x | 103 | 5 | 104
CCn1c(=O)c(C(=O)NCCCO)c(O)c2ccccc21 | -2 | 2 | 18 | 109 | 112 | x | x | x
CCOc1cc(N(CC)CC)ccc1/C=C(/C#N)c1nc2ccccc2[nH]1 | -2 | -3 | x | x | x | x | x | x
CN(CCO)C(=O)c1cccc2c1-c1ccccc1C2=O | -3 | -2 | -11 | 81*[inhibitor] | 90 | 101 | -1 | 101
CC(=O)Oc1cccc2c1C(=O)c1c(OC(C)=O)cc(C(=O)O)cc1C2=O | -3 | -2 | 2 | 85 | 95 | x | x | x
CCCCCN=CC1=C(O)CC(c2ccccc2)CC1=O (stereo not drawn) | 0 | -1 | -18 | 78 | 75 | x | x | x
CC(C)(C)c1ccc(COC(=O)Nc2ccc(F)cc2)cc1 | -4 | 0 | 2 | 102 | 104 | x | x | x
CN(C)S(=O)(=O)N1CCN(CC(O)COc2ccc3cc(Br)ccc3c2)CC1 (stereo not drawn) | -2 | -1 | 19 | 107 | 134* | 151 | 27 | 112
COc1cc(CNC2CCCC2)cc(Cl)c1OCc1ccccc1Cl | -2 | 1 | 46 | 109 | 207* | 141 | 23 | 109
CCc1ccc(C(=O)NCc2ccc(Cl)cc2Cl)cc1 | -1 | -1 | -2 | 99 | 100 | x | x | x
C(=N\N1CCN(c2ccccc2)CC1)/c1ccccc1 | -4 | -2 | 3 | 105 | 106 | x | x | x
O=C(Nc1cccc(S(=O)(=O)N2CCCCC2)c1)c1ccc2ncsc2c1 | -3 | -2 | -10 | 86 | 59*[inhibitor] | 107 | -2 | 102
CC(=O)Nc1ccc(NC(=O)C(C)OC(=O)c2ccccc2Sc2ccccc2C#N)cc1 (stereo not drawn) | -3 | -1 | 8 | 105 | 95 | x | x | x
CCOc1cccc(C2C(C(=O)c3cccs3)=C(O)C(=O)N2Cc2cccnc2)c1 (stereo not drawn) | -2 | -1 | -8 | 97 | 93 | x | x | x
COc1ccc(C(=O)NCCC2=CCCCC2)cc1 | -4 | -3 | 1 | 131* | 107 | 100 | -9 | 97
COc1ccc(CN2C(=O)CCC2(C)C(=O)NC2CCCC2)c(OC)c1 (stereo not drawn) | -1 | -1 | -4 | 100 | 96 | x | x | x
NS(=O)(=O)c1ccc(-c2ccc(/C=C3\SC(=S)N(C4CCS(=O)(=O)C4)C3=O)o2)cc1 (stereo not drawn) | 1 | 1 | -31 | 78 | 56*[inhibitor] | 76 | -12 | 98
Cc1ccc(-n2c(SCC(=O)N3CC(=O)Nc4ccccc43)nc3ccccc3c2=O)cc1C | -1 | -3 | 0 | 136* | 99 | 92 | -6 | 97
Cc1onc(C(=O)N2CCN(c3ccccc3F)CC2)c1-c1ccccc1Cl | -3 | -2 | 1 | 130* | 104 | 99 | 0 | 101
Cc1cc(C)c(C#N)c(Cl)n1 | -3 | -3 | 0 | 149* | 107 | 105 | 1 | 103
Cn1nc(C(F)(F)F)c(-c2ccc(F)cc2)c1NC(=O)c1cccnc1 | -2 | -4 | 28 | 128* | 118 | 107 | 0 | 103
CC(Oc1ccc(Cl)cc1Cl)C(=O)Nc1ncccn1 (stereo not drawn) | -3 | -1 | 3 | 97 | 94 | x | x | x
CCCCc1ccc(-c2nc(N)n[nH]2)cc1 | -4 | -3 | -21 | 1.0*[inhibitor] | 2.0*[inhibitor] | 106 | 5 | 103
COc1ccc(CCN(Cc2cc3ccc(C)cc3[nH]c2=O)C(C)=O)cc1OC | -4 | -2 | 30 | 135* | 120 | 101 | -4 | 101
SMILES | IMP-1 inhibitor | VIM-2 inhibitor | MEKK2 mut-MEK5 | MEKK3 PB1 HTS | MEKK2wt PB1 HTS | MEKK2wt confirm | MEKK2mut-MEK5 | MEKK3 confirm
CC1CCN(C2(O)C(=O)Nc3ccc(Cl)cc32)CC1 (stereo not drawn) | -2 | 0 | 2 | 104 | 101 | x | x | x
COc1ccc(/C=C2\SC(=S)N(CCC(=O)N3CCOCC3)C2=O)cc1 | 0 | -3 | 2 | 102 | 107 | x | x | x
OC(CNCCc1ccccc1)COc1ccc(OCC(O)CNCCc2ccccc2)cc1 (stereo not drawn) | -1 | 0 | 40 | 98 | 172* | 172 | 39 | 107
CCc1cc(C(=O)N/N=C/c2c(C)[nH]c3ccccc23)cs1 | -3 | -1 | 0 | 95 | 92 | x | x | x
COc1cc(CNC2CCCC2)cc(Cl)c1OCc1ccc(F)cc1 | -3 | -1 | 25* | 98 | 126 | 127 | 10 | 104
COCCNc1nnc(SCC(=O)Nc2cc(-c3ccccc3)nn2-c2ccccc2)s1 | -3 | -2 | -1 | 68*[inhibitor] | 100 | 127 | 8 | 104
CN(C)CCCN(C(=O)c1ccc(S(=O)(=O)N(C)Cc2ccccc2)cc1)c1nc2cc3c(cc2s1)OCO3 | -1 | -1 | 41* | 112 | 192* | 189 | 45 | 107
Fc1cccc(NC(=S)NCc2cccnc2)c1 | -3 | -4 | 13 | 104 | 106 | x | x | x
Cc1ccnc(NC(=O)c2cccc(NC(=O)COc3ccccc3)c2)c1 | -4 | -1 | 1 | 97 | 100 | x | x | x
CC1(C)CC(=O)C(C=Nc2ccncc2)=C(O)C1 | -2 | -1 | -23 | 0.0*[inhibitor] | -7.0*[inhibitor] | 98 | -6 | 96
CC(C)n1cnc2c(N(C)c3ccccc3)nc(N(CCN(C)C)Cc3ccccc3)nc21 | x | x | 22 | 114 | 175* | 137 | 7 | 103
COC(=O)c1ccsc1NC(=O)c1ccco1 | -2 | 6 | 6 | 102 | 106 | x | x | x
O=C(COc1ccc(C2SCCS2)cc1)Nc1ccc(Cl)cc1 | -1 | -1 | -15 | 72*[inhibitor] | 79 | 99 | -3 | 101
CCCN1CCN(CCCNC(=O)c2cc3c(s2)-c2ccccc2OC3)CC1 | -1 | 2 | 8 | 102 | 120 | x | x | x
COc1cnc(-c2ccccn2)nc1Sc1ccc(Cl)cc1 | -4 | -3 | -11 | 84 | 88 | x | x | x
Cc1cccc(NC(=O)c2ccccc2NC(=O)C2CCCCC2)c1C | -3 | 0 | 5 | 108 | 92 | x | x | x
O=C(CCCn1c(=O)[nH]c2ccsc2c1=O)NC1CCCCC1 | -1 | 0 | -2 | 102 | 102 | x | x | x
O=c1oc2cc(OCc3ccc([N+](=O)[O-])cc3)ccc2c2c1CCCC2 | -3 | -1 | 1 | 105 | 96 | x | x | x
COc1cccc(/C=C(\CC(=O)O)c2nc3ccccc3s2)c1 | -2 | 3 | 4 | 102 | 102 | x | x | x
